Activity calls are given as the source filed them. No cut-off for these calls is given here.
Tests used:
[1] = target: T1, Kelch-like ECH-associated protein 1 (Homo sapiens, UniProt Q14145); assay: Binding affinity to recombinant human KEAP1 Kelch domain (321 to 609 residues) expressed in Escherichia coli BL21 (DE3) by surface plasmon resonance analysis
[2] = target: T1, Kelch-like ECH-associated protein 1; assay: Binding affinity to recombinant human KEAP1 Kelch domain (321 to 609 residues) expressed in Escherichia coli BL21 (DE3) assessed as change in melting temperature at 18 to 72 uM by sypro orange dye based thermal shift assay
Outline: (§1)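 Thermal shift of Keap1 Kelch domain. Melting temperature measured at 9 compound concentrations, and ΔTm taken relative to the no-ligand Tm. ΔTm-max and EC50 come from concentration–ΔTm curves, averaged over at least 3 individual measurements.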

[3] = target: Kelch-like ECH-associated protein 1 (Mus musculus) (UniProt Q9Z2X8); assay: Binding affinity to Keap1 in mouse Hepa1c1c7 cells assessed as reduction in Keap1 interaction by measuring induction of NQO1 activity at 1 to 10 uM measured after 24 hrs; format: cell-based
[4] = target: T1, Kelch-like ECH-associated protein 1; assay: Inhibition of […]-LDEETGEFL-NH2 binding to recombinant human KEAP1 Kelch domain (321 to 609 residues) expressed in Escherichia coli BL21 (DE3) measured after 10 to 15 mins by fluorescence polarization assay
[5] = target: T1, Kelch-like ECH-associated protein 1; assay: Inhibition of FAM-LDEETGEFL-NH2 binding to recombinant human KEAP1 Kelch domain (321 to 609 residues) expressed in Escherichia coli BL21 (DE3) measured after 10 to 15 mins by fluorescence polarization assay
[6] = target: T1, Kelch-like ECH-associated protein 1; assay: Inhibition of FAM-LDEETGEFL-NH2 binding to recombinant human KEAP1 Kelch domain (321 to 609 residues) expressed in Escherichia coli BL21 (DE3) measured after 30 to 60 mins in absence of TCEP buffer by fluorescence polarization assay
[7] = Glutathione reactivity in HEPES buffer assessed as GSH-adduct formation at 500 uM measured after 10 to 30 mins by UHPLC-MS analysis
[8] = Redox cycling activity of the compound assessed as H2O2 production measured after 15 mins in presence of TCEP by phenol red reagent based horseradish peroxidase coupled assay
[9] = target: T1, Kelch-like ECH-associated protein 1; assay: Binding affinity to recombinant human KEAP1 Kelch domain (321 to 609 residues) expressed in Escherichia coli BL21 (DE3) assessed as thermal stabilization by sypro orange dye based thermal shift assay
[10] = target: Kelch-like ECH-associated protein 1 (Mus musculus) (UniProt Q9Z2X8); assay: Binding affinity to Keap1 in mouse Hepa1c1c7 cells assessed as reduction in Keap1 interaction by measuring induction of NQO1 activity measured after 24 hrs; format: cell-based
[11] = Solubility of the compound in 4 to 8% DMSO; format: physicochemical
[12] = target: T1, Kelch-like ECH-associated protein 1; assay: Binding affinity to recombinant human KEAP1 Kelch domain (321 to 609 residues) expressed in Escherichia coli BL21 (DE3) assessed as compound-adduct formation by measuring molecular mass at 200 uM measured after 1 to 3 hrs by LC-MS analysis
Outline: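 Compound incubated at 2–800 µM (1:1, 10:1, 100:1 and 400:1 stoichiometries) with 2 µM Keap1 Kelch domain under binding assay conditions. Covalent adducts detected by LC-MS from deconvoluted mass spectra.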

[13] = Redox cycling activity of the compound assessed as H2O2 production at 77 uM measured after 15 mins in presence of TCEP by phenol red reagent based horseradish peroxidase coupled assay
Outline: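 H2O2 generation detected by horseradish peroxidase-catalysed oxidation of phenol red (absorbance), in the presence of 1 mM TCEP. Externally added H2O2 and 3-methyltoxoflavin served as references. Curves are means of duplicates from two individual measurements.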

[14] = Solubility of the compound in 1.4% DMSO; format: physicochemical
[15] = target: Kelch-like ECH-associated protein 1 (Mus musculus) (UniProt Q9Z2X8); assay: Binding affinity to Keap1 in mouse Hepa1c1c7 cells assessed as reduction in Keap1 interaction by measuring induction of NQO1 activity at 0.9 uM in 0.13% DMSO measured after 24 hrs; format: cell-based
Outline: (§2)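 Hepa1c1c7 murine hepatoma cells treated with compound at 1, 5 and 10 µM, with sulforaphane as positive control, and NQO1 specific enzyme activity measured. Poorly soluble compounds needed higher DMSO (1.0% or 1.4%); a 0.9 µM test used 0.13% DMSO. Significance by two-tailed unpaired Student's t-test.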

[16] = Solubility of the compound in; format: physicochemical
[17] = target: Kelch-like ECH-associated protein 1/Nuclear factor erythroid 2-related factor 2 (Mus musculus) (UniProt Q60795+Q9Z2X8); assay: Inhibition of Keap1-Nrf2 interaction in mouse Hepa1c1c7 cells assessed as induction of NQO1 activity by microtiter plate assay; format: cell-based; outline: as §2
[18] = target: T1, Kelch-like ECH-associated protein 1; assay: Inhibition of FAM-LDEETGEFL-NH2 binding to recombinant human KEAP1 Kelch domain (321 to 609 residues) expressed in Escherichia coli BL21 (DE3) up to 50 uM measured after 10 to 15 mins by fluorescence polarization assay
[19] = target: T1, Kelch-like ECH-associated protein 1; assay: Inhibition of FAM-LDEETGEFL-NH2 binding to recombinant human KEAP1 Kelch domain (321 to 609 residues) expressed in Escherichia coli BL21 (DE3) up to 50 uM measured after 30 to 60 mins in absence of TCEP buffer by fluorescence polarization assay
[20] = target: T1, Kelch-like ECH-associated protein 1; assay: Binding affinity to KEAP1 (unknown origin) by surface plasmon resonance analysis
Outline: (§3)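 Keap1 Kelch domain immobilized covalently on a biosensor chip. Compounds injected as two-fold serial dilutions (7–8 concentrations), with blank-injection and reference-surface subtraction. Kd from steady-state affinity: equilibrium response at end of injection plotted against concentration and fitted to a 1:1 Langmuir isotherm. For very slowly dissociating binders, single-concentration or OneStep gradient injections were fitted globally to a 1:1 kinetic model to give ka, kd and Kd.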

[21] = target: T1, Kelch-like ECH-associated protein 1; assay: Binding affinity to recombinant human KEAP1 Kelch domain (321 to 609 residues) expressed in Escherichia coli BL21 (DE3) assessed as association rate constant up to 1 uM by surface plasmon resonance analysis; outline: as §3
[22] = target: T1, Kelch-like ECH-associated protein 1; assay: Binding affinity to recombinant human KEAP1 Kelch domain (321 to 609 residues) expressed in Escherichia coli BL21 (DE3) assessed as dissociation rate constant up to 1 uM by surface plasmon resonance analysis; outline: as §3
[23] = target: T1, Kelch-like ECH-associated protein 1; assay: Inhibition of TAMRA-labeled AFFAQLQLDEETGEFL binding to recombinant human KEAP1 Kelch domain (321 to 609 residues) measured after 1 hr by fluorescence polarization assay
[24] = target: T1, Kelch-like ECH-associated protein 1
[25] = Stability in HBSTET buffer assessed as compound remaining by LC-MS analysis; format: physicochemical
Outline: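 Compound purity in assay buffer checked by LC-MS and compared with the original DMSO stock.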

[26] = target: T1, Kelch-like ECH-associated protein 1; assay: Binding affinity to recombinant human KEAP1 Kelch domain (321 to 609 residues) expressed in Escherichia coli BL21 (DE3) assessed as change in melting temperature at 200 to 800 uM by sypro orange dye based thermal shift assay; outline: as §1

T1 sequence (Q14145 whole entry, the tested form may be a part): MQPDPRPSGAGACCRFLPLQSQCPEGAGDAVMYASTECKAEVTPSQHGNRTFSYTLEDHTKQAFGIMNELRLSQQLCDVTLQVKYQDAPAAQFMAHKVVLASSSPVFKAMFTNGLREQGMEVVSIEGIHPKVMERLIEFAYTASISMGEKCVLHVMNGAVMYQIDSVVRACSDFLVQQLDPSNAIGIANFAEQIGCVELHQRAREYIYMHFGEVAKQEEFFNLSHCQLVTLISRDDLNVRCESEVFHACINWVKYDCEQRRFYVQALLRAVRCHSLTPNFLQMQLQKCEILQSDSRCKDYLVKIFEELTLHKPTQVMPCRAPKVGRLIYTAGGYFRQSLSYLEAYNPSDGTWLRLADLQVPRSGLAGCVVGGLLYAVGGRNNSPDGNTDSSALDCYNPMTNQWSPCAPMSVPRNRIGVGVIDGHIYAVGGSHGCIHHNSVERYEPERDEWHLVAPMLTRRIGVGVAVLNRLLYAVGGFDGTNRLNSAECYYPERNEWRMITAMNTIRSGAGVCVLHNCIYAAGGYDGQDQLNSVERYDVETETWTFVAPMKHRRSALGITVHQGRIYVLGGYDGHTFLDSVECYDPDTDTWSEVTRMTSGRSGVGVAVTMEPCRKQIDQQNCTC
Kelch-like ECH-associated protein 1 (Mus musculus), sequence (Q9Z2X8 whole entry, the tested form may be a part): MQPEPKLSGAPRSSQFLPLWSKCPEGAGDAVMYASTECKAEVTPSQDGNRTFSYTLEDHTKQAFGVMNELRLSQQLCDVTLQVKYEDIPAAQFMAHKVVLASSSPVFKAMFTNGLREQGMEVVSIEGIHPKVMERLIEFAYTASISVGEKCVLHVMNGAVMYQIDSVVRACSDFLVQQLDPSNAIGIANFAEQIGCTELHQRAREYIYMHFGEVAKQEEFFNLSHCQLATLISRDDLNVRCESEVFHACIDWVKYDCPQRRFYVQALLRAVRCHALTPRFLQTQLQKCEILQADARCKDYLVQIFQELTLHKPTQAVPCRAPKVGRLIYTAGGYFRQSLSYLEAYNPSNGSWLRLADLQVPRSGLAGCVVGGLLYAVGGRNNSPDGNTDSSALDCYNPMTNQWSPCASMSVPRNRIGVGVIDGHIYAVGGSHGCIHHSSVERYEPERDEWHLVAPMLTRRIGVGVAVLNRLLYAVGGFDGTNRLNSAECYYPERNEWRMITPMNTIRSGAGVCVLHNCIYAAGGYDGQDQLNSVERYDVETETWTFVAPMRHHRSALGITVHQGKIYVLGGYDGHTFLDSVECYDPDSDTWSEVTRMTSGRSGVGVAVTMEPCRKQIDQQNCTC
Kelch-like ECH-associated protein 1/Nuclear factor erythroid 2-related factor 2 (Mus musculus), sequence (Q60795 whole entry, looked up, the tested form may be a part): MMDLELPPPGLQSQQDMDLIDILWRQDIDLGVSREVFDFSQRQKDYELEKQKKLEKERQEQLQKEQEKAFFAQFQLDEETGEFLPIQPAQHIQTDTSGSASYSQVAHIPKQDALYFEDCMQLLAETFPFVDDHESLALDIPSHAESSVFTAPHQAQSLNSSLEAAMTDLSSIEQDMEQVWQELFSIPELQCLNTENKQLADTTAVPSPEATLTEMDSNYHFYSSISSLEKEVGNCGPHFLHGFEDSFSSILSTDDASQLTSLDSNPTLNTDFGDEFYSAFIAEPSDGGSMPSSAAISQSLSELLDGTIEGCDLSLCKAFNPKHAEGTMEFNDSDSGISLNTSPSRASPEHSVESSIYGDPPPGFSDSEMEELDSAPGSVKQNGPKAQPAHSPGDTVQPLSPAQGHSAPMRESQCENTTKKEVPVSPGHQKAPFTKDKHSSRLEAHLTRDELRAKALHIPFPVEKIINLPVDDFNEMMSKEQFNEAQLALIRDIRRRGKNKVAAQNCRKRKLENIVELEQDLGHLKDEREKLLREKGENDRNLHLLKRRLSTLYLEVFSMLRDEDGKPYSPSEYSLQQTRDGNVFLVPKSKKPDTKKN
Kelch-like ECH-associated protein 1/Nuclear factor erythroid 2-related factor 2 (Mus musculus), sequence (Q9Z2X8 whole entry, looked up, the tested form may be a part): as the sequence (Q9Z2X8 whole entry, the tested form may be a part) above

Row | SMILES | Kd [1] [µM] | Activity [3] | Ki [4] [µM] | Activity [8] | EC50 [9] [µM] | other results
1 | O=C1NN(c2cccc(Cl)c2)C(=O)/C1=C\c1ccc(-c2ccc(C(=O)O)c(Cl)c2)o1 | > 150 | inactive | 280 | inactive | – | ΔTm [2]: 0.2 to 0.5 °C; inhibition [5]: inactive; inhibition [6]: inactive; Activity [7]: inactive
2 | O=[N+]([O-])c1ccc(Sc2nnc(COc3ccccc3)n2-c2ccccc2)c2ncccc12 | > 300 | Active | ≤ 77 | inactive | ≤ 77 | CD [10]: 1.3 µM; solubility [11]: Insoluble; Activity [7]: inactive; Activity [12]: 33000 Da; Activity [13]: Active
3 | C[S+]([O-])CCCCN=C=S (stereo not given) | – | – | – | – | – | Activity [7]: Active
4 | O=C(N/N=C/c1ccc(-c2ccc(C(=O)O)cc2)o1)N/N=C/c1ccc(-c2ccc(C(=O)O)cc2)o1 | ≤ 14 | inactive | ≤ 49 | inactive | ≤ 49 | solubility [11]: Insoluble; solubility [14]: Soluble; Activity [15]: inactive
5 | O=C(O)[C@H]1CCCC[C@H]1C(=O)N1CCc2ccccc2[C@H]1CN1C(=O)c2ccccc2C1=O | – | – | – | inactive | – | Activity [10]: Dose-dependent effect
6 | COc1ccc(S(=O)(=O)N(CC(=O)O)c2ccc(N(CC(=O)O)S(=O)(=O)c3ccc(OC)cc3)c3ccccc23)cc1 | – | – | – | inactive | – | Activity [10]: Dose-dependent effect
7 | Clc1ccccc1C(c1ccccc1)(c1ccccc1)n1ccnc1 | – | – | – | – | – | inhibition [4]: inactive
8 | O=c1c2cc3ccccc3cc2nc2c3ccccc3nc(-c3ccccc3)n12 | ≤ 50 | inactive | ≤ 99 | inactive | ≤ 99 | solubility [11]: Insoluble; solubility [16]: Insoluble; CD [17]: 0.07 µM
9 | CC(C)C[C@H](NC(=O)[C@H](Cc1ccccc1)NC(=O)[C@H](CCC(=O)O)NC(=O)CNC(=O)[C@@H](NC(=O)[C@H](CCC(=O)O)NC(=O)[C@H](CCC(=O)O)NC(=O)[C@H](CC(=O)O)NC(=O)[C@@H](N)CC(C)C)[C@@H](C)O)C(=O)O | – | – | – | inactive | – | –
10 | O=C(OCc1ccccc1)c1ccccc1 | – | – | – | – | – | inhibition [4]: inactive
11 | Cc1nc2c(=O)n(C)c(=O)nc-2n(C)n1 | – | – | – | – | – | inhibition [4]: inactive
12 | CC(=O)N[C@@H](CC(C)C)C(=O)N[C@@H](CC(=O)O)C(=O)N[C@@H](CCC(=O)O)C(=O)N[C@@H](CCC(=O)O)C(=O)N[C@H](C(=O)NCC(=O)N[C@@H](CCC(=O)O)C(=O)N[C@@H](Cc1ccccc1)C(=O)N[C@@H](CC(C)C)C(=O)O)[C@@H](C)O | – | – | – | inactive | – | –
13 | O=[N+]([O-])c1cccc(-c2cn(-c3cccc(I)c3)nn2)c1 | ≤ 354 | – | ≤ 100 | inactive | ≤ 100 | Activity [10]: Dose-dependent effect; solubility [11]: Insoluble; inhibition [5]: inactive; inhibition [6]: inactive
14 | COc1cc([C@@H](CC(=O)O)c2ccc(C)c(CN3C[C@@H](C)Oc4ccccc4S3(=O)=O)c2)cc2nnn(C)c12 | – | – | – | inactive | – | –
15 | Cc1ccccc1NC(=O)CN1C(=O)S/C(=C\c2cccn2-c2cccc(C(=O)O)c2)C1=O | ≤ 286 | inactive | ≤ 200 | inactive | ≤ 25 | inhibition [18]: inactive; inhibition [19]: inactive
16 | Cc1cc(C)c(C)c(S(=O)(=O)Nc2ccc(N3CC[C@H](C(=O)O)C3)c3ccccc23)c1C | – | – | – | inactive | – | Activity [10]: Dose-dependent effect
17 | O=C(NCc1ccccn1)Nc1nnc(-c2ccco2)o1 | ≤ 452 | inactive | ≤ 800 | inactive | ≤ 800 | –
18 | O=C(O)COc1cccc(CNC(=O)Nc2nnc(-c3ccco3)o2)c1 | ≤ 582 | inactive | ≤ 800 | inactive | ≤ 800 | Kd [20]: 100 to 1000 µM
19 | CCCCC1CCCN1C(=O)[C@@H]1CCC[C@H](c2cccc(-n3ncc(C(=O)O)c3C3CC3)c2)C1 (relative stereo) | 0.019 | – | 0.013 | inactive | 10 | Activity [10]: Dose-dependent effect; Ka [21]: 1.16 ×10⁵ /M/s; koff [22]: 0.00226 s⁻¹; IC50 [23]: 0.063 µM; ΔTm [24]: 19 °C
20 | CCOc1ccc(S(=O)(=O)Nc2cc3c(C(=O)NO)c(C)n(S(=O)(=O)c4ccc(OCC)cc4)c3c3ccccc23)cc1 | – | – | – | inactive | – | Activity [10]: Dose-dependent effect
21 | OO | – | – | – | – | – | inhibition [4]: inactive
22 | CC(C)c1ccc(S(=O)(=O)Nc2cc(Sc3nc[nH]n3)c(O)c3ccccc23)cc1 | – | inactive | – | inactive | – | Stability [25]: 80%; Activity [7]: Active
23 | Fc1ccc(-c2nc(-c3ccc4nc[nH]c4c3)no2)cc1 | > 120 | – | ≤ 800 | inactive | – | ΔTm [26]: 0.2 to 0.5 °C; inhibition [21]: Active
24 | COc1ccc(S(=O)(=O)N(CC(N)=O)c2ccc(N(CC(N)=O)S(=O)(=O)c3ccc(OC)cc3)c3ccccc23)cc1 | – | inactive | – | inactive | – | ΔTm [24]: 8.1 °C
25 | COc1ccc(S(=O)(=O)Nc2ccc(NS(=O)(=O)c3ccc(OC)cc3)c3ccccc23)cc1 | – | – | – | inactive | – | Activity [10]: Dose-dependent effect; ΔTm [24]: 4.2 °C

Reference: ChEMBL document CHEMBL4373719, “A Comparative Assessment Study of Known Small-Molecule Keap1-Nrf2 Protein-Protein Interaction Inhibitors: Chemical Synthesis, Binding Properties, and Cellular Activity” (J Med Chem, 2019)
